# Hits are enriched below; roughly 0.92% of the tested compounds scored in any of these assays.
# MLL AF4-AF9 inh = inhibitors of human MLL-AF4/AF9 interaction. AlphaScreen, biotin-AF4 peptide binding to FLAG-AF9. AID 651704. inhibition, % at 10 µM. actives 0.47% (n = 350,000). P42568;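 active = every replicate reaching a set inhibition limit, whatever the replicate mean, cut at about 25% in these data; inconclusive = mean inhibition reaches that limit but some replicates miss it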;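 also: 0% = plate neutral control median and 100% = total signal loss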
# Target sequence (P42568 whole entry, looked up): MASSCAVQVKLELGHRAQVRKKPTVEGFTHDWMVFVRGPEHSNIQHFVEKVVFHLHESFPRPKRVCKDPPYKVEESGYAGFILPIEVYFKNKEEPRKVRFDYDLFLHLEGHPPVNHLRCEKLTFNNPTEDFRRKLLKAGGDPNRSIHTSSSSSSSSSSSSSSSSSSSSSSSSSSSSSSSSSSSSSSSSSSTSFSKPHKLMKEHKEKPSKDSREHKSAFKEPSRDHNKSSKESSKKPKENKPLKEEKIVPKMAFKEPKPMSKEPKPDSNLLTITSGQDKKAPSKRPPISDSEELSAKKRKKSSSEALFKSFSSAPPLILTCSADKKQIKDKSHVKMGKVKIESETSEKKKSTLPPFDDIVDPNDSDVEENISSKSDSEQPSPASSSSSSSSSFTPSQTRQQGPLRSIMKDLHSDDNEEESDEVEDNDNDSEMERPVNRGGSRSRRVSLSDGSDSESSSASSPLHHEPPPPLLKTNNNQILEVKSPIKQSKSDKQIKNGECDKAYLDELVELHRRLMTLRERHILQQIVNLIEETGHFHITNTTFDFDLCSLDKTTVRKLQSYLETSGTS
# RAD52 anneal inh = blocks human RAD52 DNA annealing; AID 651710; P43351; actives 0.46% (n = 360,000); inhibition, % at 18.7 µM; recombinant RAD52 DNA annealing, FRET fluorescence;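 active = every replicate showing at least 50% inhibition; inconclusive = mean inhibition at least 50% but not in every replicate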
# RAD54 branch = inhibitors of human RAD54 branch migration | actives 0.14% (n = 360,000) | Q92698 | RAD54 Holliday junction branch migration, FAM/BHQ fluorescence | AID 602329 | inhibition, % at 10.4 µM;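 active = mean normalized replicate activity at least 40 and at least half of replicates scoring 40 or more; inconclusive = only one of the two criteria met; inactive = mean below 40 and under half of replicates reaching 40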;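 also: 0% = median of neutral control wells and 100% = median of positive control wells; inhibitors cause a drop in the FAM fluorescence signal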
# Glyco luc inh = blocks N-linked glycosylation in D54 reporter cells. reporter increase, % at 12.5 µM. actives 0.23% (n = 360,000). D54 ERlucT glycosylation luciferase reporter, 24 h; percent of 100 nM tunicamycin response. AID 588692;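 active = mean luciferase reporter signal, scaled so untreated is 0 and the glycosylation-blocking control 100, at or above a set limit in every replicate; inconclusive = mean reaches the limit but not every replicate does; inactive = mean below the limit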;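 also: luciferase carries N-glycosylation sites so blocking glycosylation raises the light; 0% = median of neutral control wells and 100% = median of 100 nM tunicamycin wells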
# FN deposit inh = fibronectin deposition inhibition; AH1F fibroblasts, Alexa488-fibronectin deposition fluorescence, overnight; inhibition, % at 12.6 µM; actives 0.086% (n = 350,000); AID 743247;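 active = mean inhibition across replicates of 30% or more, regardless of how many single replicates reach that level; inconclusive = mean under 30% yet at least half of replicates reach 30%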;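 also: positive control wells lacked labelled fibronectin entirely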
#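 Measured by – fluorescence 485/525 nm · System – AH1F fibroblast monolayer, labelled fibronectin deposition · Amount – 10000 cells per well · Buffer or medium – serum-reduced DMEM (2% serum) · Doses – single dose, pinned · Also added – fluorescent fibronectin at 24 nM final · Schedule – 1 h cell attachment, overnight exposure to compound and label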
# * = called active by the depositor; ? = inconclusive; · = not tested or not shown.
SMILES,MLL AF4-AF9 inh,RAD52 anneal inh,RAD54 branch,Glyco luc inh,FN deposit inh
COCC(=O)Nc1ccc2c(c1)OC[C@@H](C)N(Cc1cccnc1)C[C@H](C)[C@H](OC)CN(C)C2=O,-0.6,-9.5,·,·,-8.9
COc1ccccc1C#Cc1ccc2c(c1)[C@H]1NCC[C@H]1[C@@H](CO)N2,18.0,54.1*,·,·,2.9
N#C/C(=C\c1ccccc1[N+](=O)[O-])c1nc(C2CC2)cs1,·,·,-0.7,-5.1,7.2
O=C(NCc1cccnc1)/C(=C\c1ccc(-c2ccc(Cl)c(Cl)c2)o1)S(=O)(=O)c1ccccc1,-0.3,-39.3,-1.0,-21.8,31.2*
OC(CSc1ccncc1)CC(O)c1ccccc1 (centres undefined),-3.9,8.4,-6.5,·,·
Cc1cc(NCCCCCCCNc2cc(C)nc3cc([N+](=O)[O-])ccc23)c2ccc([N+](=O)[O-])cc2n1,5.7,77.2*,·,-19.3,-1.6
Cc1ccc(S(=O)(=O)Nc2ccc3c(c2)CC(=O)N([C@@H](C)CO)C[C@@H](C)[C@H](CN(C)CC2CCCCC2)O3)cc1,8.4,20.0,1.7,·,·
Cc1ccccc1/C=C\c1nc2ccccc2c(=O)n1Cc1ccccc1,·,·,·,-1.0,-7.2
CO[C@H]1CN(C)C(=O)c2ccc(NC(C)=O)cc2OC[C@H](C)N(CC2CCCCC2)C[C@@H]1C,-1.3,-5.0,·,·,-4.5
CC(=O)Nc1ccc2c(c1)CC(=O)N(C)C[C@H](C)[C@H](CN(C)C(=O)OC(C)(C)C)O2,·,·,·,·,-52.2
CCN(CC)c1ccc(/C=N/N2CCN(c3ccccc3OC)CC2)cc1,30.4*,-90.5,-6.7,2.5,5.6
CN(C)CC(=O)N1CCCCN2[C@H](CO)[C@H](c3ccc(/C=C/c4ccccc4)cc3)[C@@H]2C1,-1.7,55.3*,16.4,·,·
O=[N+]([O-])c1ccc(/C=N\N2CCN(Cc3ccccc3Cl)CC2)cc1,1.1,-55.0,-5.7,1.3,-7.5
C[C@@H]1CN([C@H](C)CO)C(=O)c2cc(N(C)C)ccc2O[C@@H]1CN(C)Cc1ccc(-c2ccccc2)cc1,47.4*,11.1,-13.5,·,·
CO[C@H]1CN(C)C(=O)c2cc(NC(=O)C3CC3)ccc2OC[C@@H](C)N(Cc2cc(F)ccc2F)C[C@@H]1C,43.5*,13.7,-5.3,·,-8.0
COc1ccc(CN2CCOCC2)cc1OC,·,·,-11.5,3.4,·
CN(C)c1ccc(CN2CCC(C(=O)NC(c3ccc(F)cc3)c3ccc4ccccc4n3)CC2)cc1 (centres undefined),42.4*,4.7,7.5,-4.4,-0.3
COc1ccc2c3c([nH]c2c1)[C@@H](CO)N(C(=O)CN(C)C)CC31CN(Cc2ccccc2)C1,14.5,60.4*,·,·,·
NS(=O)(=O)c1ccc(NC(=O)c2cccc3ccccc23)cc1,-0.3,-15.5,-4.5,-0.1,2.0
Cc1cc(C)n2ncc(C(=O)NCc3ccc(Cl)cc3)c2n1,·,·,0.5,-2.6,46.0*
COc1cc(C2C(C#N)=C(N)Oc3cc(O)ccc32)cc(OC)c1OC (centres undefined),·,·,-2.5,46.0*,-2.5
N#C/C(=C/c1ccccc1[N+](=O)[O-])c1nc(C2CC2)cs1,25.8*,-6.2,·,-1.5,3.2
CC(=O)N(C)C[C@H]1Oc2ccccc2C(=O)N(C)C[C@@H]1C,·,·,·,·,1.3
O=C(Nc1ccc(F)cc1)N[C@H]1CC[C@@H](CCn2cc(C3(O)CCCC3)nn2)O[C@H]1CO,1.0,-8.4,-3.8,·,·
O=c1ccc2[n+]([O-])c3ccc(O)cc3oc-2c1,42.7*,-293.1,·,5.1,2.8
SMILES,MLL AF4-AF9 inh,RAD52 anneal inh,RAD54 branch,Glyco luc inh,FN deposit inh
Cc1noc(C)c1S(=O)(=O)Nc1ccc2c(c1)CC(=O)N([C@@H](C)CO)C[C@@H](C)[C@H](CN(C)C(=O)Nc1ccc3c(c1)OCO3)O2,·,·,6.6,·,·
Cc1nc(NC2=NCN(CCCN3CCOCC3)CN2)nc2c(C)cccc12,·,·,81.0*,6.2,·
Cc1ccc(C)c(NC(=S)NC(NC(=O)N(C)C)C(Cl)(Cl)Cl)c1 (centres undefined),·,·,8.5,0.0,·
CNC[C@H]1Oc2cc(C#Cc3ccc(OC)cc3)ccc2S(=O)(=O)N([C@@H](C)CO)C[C@@H]1C,10.4,52.1*,1.7,·,9.4
N#Cc1c(N)n(C2OC(CO)C(O)C2O)c2ncnc(N)c12 (centres undefined),3.2,-6.3,·,-14.1,34.2*
Nc1ncnc2c1ncn2C1O[C@H](CO)[C@@H](O)[C@@H]1O (some centres undefined),2.7,-5.8,-16.6,-2.7,-2.4
Cc1cc(OC(=O)c2cc([N+](=O)[O-])ccc2Cl)c([N+](=O)[O-])c(=O)[nH]1,47.3*,-4.2,-19.6,1.6,2.7
Cc1cc(=O)n(C)c2ccccc12,-1.5,-10.2,·,3.7,-8.0
C[C@H](CO)N1C[C@H](C)[C@@H](CN(C)Cc2ccc(-c3ccccc3)cc2)Oc2c(cccc2N(C)C)C1=O,10.1,2.3,0.9,·,·
COc1ccc(-c2nc3ccncc3[nH]2)cc1OC,·,·,-4.4,2.1,30.1*
CCn1c2ccccc2c2cc(NC(=O)c3cc(OC)cc(OC)c3)ccc21,1.9,-19.5,·,9.5,-11.0
Cc1c(Cl)cccc1Nc1nc(N)nc(CN2CCc3ccccc3C2)n1,·,·,-4.0,44.5*,-1.4
O=C(c1cccnc1)N1CCCCN2[C@H](C1)[C@H](c1ccc(C#Cc3ccccn3)cc1)[C@@H]2CO,25.3*,-81.3,-13.9,·,·
O=C(/C=C/c1ccco1)Nc1nnc(-c2ccco2)s1,-2.1,-24.3,·,34.6*,3.1
CCC(=O)N1CC2(C1)[C@H](c1ccc(-c3ccc(F)cc3)cc1)[C@@H](CO)N2C(=O)CC,-1.9,-4.5,·,·,2.8
Cc1ccc(S(=O)(=O)Nc2ccc3c(c2)C(=O)N([C@H](C)CO)C[C@H](C)[C@@H](CN(C)C)OCCCC[C@H](C)O3)cc1,1.3,·,·,·,-1.1
Cc1cc(NC(=O)CSc2nc(C(C)C)nc3sc(C)c(C)c23)no1,4.6,-11.1,-3.9,2.1,·
CCOC(=O)c1c(C)oc2ccc(O)c(CN(C)C)c12,·,·,-2.2,-0.8,·
